Source: ChEMBL document CHEMBL1152293, “Discovery of novel, potent and bioavailable proline-urea based macrocyclic HCV NS3/4A protease inhibitors” (Bioorg Med Chem Lett, 2008)

Experiments:
[1] = Inhibition of full length HCV NS3/4A protease; design: species or system Hepacivirus hominis
[2] = system: Hepatitis C virus; assay: Antiviral activity against HCV infected in human Huh7 cells after 48 hrs by luciferase based replicon assay; format: functional, organism-based, Hepacivirus hominis; settings: Huh-7, 48 h
[3] = Apparent permeability across apical to basolateral side in human Caco-2 cells; format: ADME, cell-based
[4] = Metabolic stability in rat liver microsomes at 5 uM after 15 mins; format: ADME, Microsome
How it was run: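 Rat liver microsomes at 1 mg protein/mL were incubated with 5 μM test compound at 37 °C for 15 min. Stability is expressed as % of compound metabolized.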

[5] = Clearance in Sprague-Dawley rat at 2 mg/kg, iv; format: ADME, organism-based; design: dose 2 mg/kg, route intravenous; settings: in vivo
How it was run: (§1)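 Male Sprague–Dawley rats (n = 2 per route) received a single intravenous dose of 2 mg/kg or an oral dose of 10 mg/kg in 50% PEG-400 in water. Plasma levels were averaged, and PK parameters were calculated. Bioavailability was derived from the iv and oral arms.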

[6] = Volume of distribution in Sprague-Dawley rat at 2 mg/kg, iv; format: ADME, organism-based; design: dose 2 mg/kg, route intravenous; settings: in vivo; how it was run: as §1
[7] = AUC in Sprague-Dawley rat at 2 mg/kg, iv; format: ADME, organism-based; design: dose 2 mg/kg, route intravenous; settings: plasma; how it was run: as §1
[8] = AUC in Sprague-Dawley rat at 10 mg/kg, po; format: ADME, organism-based; design: dose 10 mg/kg, route oral; settings: plasma; how it was run: as §1
[9] = Cmax in Sprague-Dawley rat at 10 mg/kg, po; format: ADME, organism-based; design: dose 10 mg/kg, route oral; settings: in vivo; how it was run: as §1
[10] = Tmax in Sprague-Dawley rat at 10 mg/kg, po; format: ADME, organism-based; design: dose 10 mg/kg, route oral; settings: in vivo; how it was run: as §1
[11] = Half life in Sprague-Dawley rat at 10 mg/kg, po; format: ADME, organism-based; design: dose 10 mg/kg, route oral; settings: in vivo; how it was run: as §1
[12] = Oral bioavailability in Sprague-Dawley rat at 10 mg/kg; format: ADME, organism-based; settings: in vivo; how it was run: as §1
[13] = Ratio of drug level in liver to plasma of Sprague-Dawley rat at 10 mg/kg, po after 8 hrs
[14] = Ratio of drug level in liver to plasma of Sprague-Dawley rat at 10 mg/kg, po after 6 hrs
[15] = Bioavailability in Sprague-Dawley rat at 2 mg/kg, iv and 10 mg/kg, po; format: ADME, organism-based; settings: in vivo; how it was run: as §1
[16] = Cytotoxicity against human HuH7 cells; format: cell-based, Huh-7
[17] = Selectivity index, ratio of CC50 for human Huh7 cells to EC50 for HCV; design: species or system Huh-7

SMILES: COc1ccc2c(O[C@@H]3C[C@H]4C(=O)N[C@]5(C(=O)O)C[C@H]5/C=C\CCCCCN(C)C(=O)N4C3)cc(-c3ccccc3)nc2c1
- Ki [1]: 10 nM
- EC50 [2]: 4500 nM

SMILES: COc1ccc2c(O[C@@H]3C[C@H]4C(=O)N[C@]5(C(=O)O)C[C@H]5/C=C\CCCCC[C@H](NC(=O)OC(C)(C)C)C(=O)N4C3)cc(-c3ccccc3)nc2c1
- Ki [1]: 11 nM
- EC50 [2]: 77 nM

SMILES: COc1ccc2c(O[C@@H]3C[C@H]4C(=O)N[C@]5(C(=O)O)C[C@H]5/C=C\CCCCCN(NC(=O)OC(C)(C)C)C(=O)N4C3)cc(-c3ccccc3)nc2c1
- Ki [1]: 600 nM
- EC50 [2]: > 10000 nM

SMILES: COc1ccc2c(O[C@@H]3C[C@H]4C(=O)N[C@]5(C(=O)NS(=O)(=O)C6CC6)C[C@H]5/C=C\CCCCCN(C)C(=O)N4C3)cc(-c3ccccc3)nc2c1
- Ki ([1]; read-out: Ki): 10 nM
- EC50 [2]: 4500 nM

SMILES: COc1ccc2c(O[C@@H]3C[C@H]4C(=O)N[C@]5(C(=O)NS(=O)(=O)C6CC6)C[C@H]5/C=C\CCCCCNC(=O)N4C3)cc(-c3nccs3)nc2c1
- Ki ([1]; read-out: Ki): 0.3 nM
- EC50 [2]: 11 nM
- Papp A→B [3]: 0.4 ×10⁻⁶ cm/s

SMILES: COc1ccc2c(O[C@@H]3C[C@H]4C(=O)N[C@]5(C(=O)NS(=O)(=O)C6CC6)C[C@H]5/C=C\CCCCCNC(=O)N4C3)cc(-c3nc(C(C)C)cs3)nc2c1Cl
- Ki ([1]; read-out: Ki): 0.1 nM
- EC50 [2]: 2.2 nM
- Papp A→B [3]: 22 ×10⁻⁶ cm/s
- metabolized at 0.25 h, 5 µM [4]: 45%

SMILES: COc1ccc2c(O[C@@H]3C[C@H]4C(=O)N[C@]5(C(=O)NS(=O)(=O)C6CC6)C[C@H]5/C=C\CCCCOC(=O)N4C3)cc(-c3ccccc3)nc2c1
- Ki ([1]; read-out: Ki): 0.35 nM
- EC50 [2]: 62 nM

SMILES: COc1ccc2c(O[C@@H]3C[C@H]4C(=O)N[C@]5(C(=O)NS(=O)(=O)C6CC6)C[C@H]5/C=C\CCCCN(C)C(=O)N4C3)cc(-c3ccccc3)nc2c1
- Ki ([1]; read-out: Ki): 0.4 nM
- EC50 [2]: 44 nM

SMILES: COc1ccc2c(O[C@@H]3C[C@H]4C(=O)N[C@]5(C(=O)NS(=O)(=O)C6CC6)C[C@H]5/C=C\CCCCCNC(=O)N4C3)cc(-c3ccccc3)nc2c1
- Ki ([1]; read-out: Ki): 0.24 nM
- EC50 [2]: 15 nM

SMILES: COc1ccc2c(O[C@@H]3C[C@H]4C(=O)N[C@]5(C(=O)NS(=O)(=O)C6(C)CC6)C[C@H]5/C=C\CCCCCNC(=O)N4C3)cc(-c3nc(C(C)C)cs3)nc2c1Cl
- Ki ([1]; read-out: Ki): 0.1 nM
- EC50 [2]: 4 nM
- Papp A→B [3]: 29 ×10⁻⁶ cm/s
- metabolized at 0.25 h, 5 µM [4]: 21%

SMILES: COc1ccc2c(O[C@@H]3C[C@H]4C(=O)N[C@]5(C(=O)NS(=O)(=O)C6CC6)C[C@H]5/C=C\CCCCN(C)C(=O)N4C3)cc(-c3nc(C(C)C)cs3)nc2c1
- Ki ([1]; read-out: Ki): 0.45 nM
- EC50 [2]: 26 nM
- clearance [5]: 27.5 mL/min/kg
- Vd [6]: 4.5 L/kg
- AUC [7]: 1.65 µM·h
- AUC [8]: 3.12 µM·h
- Cmax [9]: 730 nM
- Tmax [10]: 1.25 h
- half-life [11]: 2.55 h
- bioavailability [12]: 37%
- liver/plasma ratio at 8 h [13]: 12

SMILES: COc1ccc2c(O[C@@H]3C[C@H]4C(=O)N[C@]5(C(=O)NS(=O)(=O)C6CC6)C[C@H]5/C=C\CCCCNC(=O)N4C3)cc(-c3nc(C(C)C)cs3)nc2c1
- Ki ([1]; read-out: Ki): 0.5 nM
- EC50 [2]: 5 nM
- clearance [5]: 15.7 mL/min/kg
- Vd [6]: 1.6 L/kg
- AUC [7]: 3 µM·h
- AUC [8]: 0.19 µM·h
- Cmax [9]: 26 nM
- Tmax [10]: 2 h
- half-life [11]: 3.8 h
- bioavailability [12]: 1.3%
- Papp A→B [3]: 3 ×10⁻⁶ cm/s
- liver/plasma ratio at 6 h [14]: 9.5

SMILES: COc1ccc2c(O[C@@H]3C[C@H]4C(=O)N[C@]5(C(=O)NS(=O)(=O)C6(C)CC6)C[C@H]5/C=C\CCCCCNC(=O)N4C3)cc(-c3nc(C(C)C)cs3)nc2c1C
- Ki ([1]; read-out: Ki): 0.2 nM
- EC50 [2]: 6.8 nM
- bioavailability [15]: 11%

SMILES: COc1ccc2c(O[C@@H]3C[C@H]4C(=O)N[C@]5(C(=O)NS(=O)(=O)C6CC6)C[C@H]5/C=C\CCCCCN(C)C(=O)N4C3)cc(-c3nc(C(C)C)cs3)nc2c1
- Ki ([1]; read-out: Ki): 12 nM
- EC50 [2]: 700 nM

SMILES: COc1ccc2c(O[C@@H]3C[C@H]4C(=O)N[C@]5(C(=O)NS(=O)(=O)C6CC6)C[C@H]5/C=C\CCCCCOC(=O)N4C3)cc(-c3ccccc3)nc2c1
- Ki ([1]; read-out: Ki): 2.4 nM
- EC50 [2]: 460 nM

SMILES: COc1ccc2c(O[C@@H]3C[C@H]4C(=O)N[C@]5(C(=O)NS(=O)(=O)C6CC6)C[C@H]5/C=C\CCCCCNC(=O)N4C3)cc(-c3cscn3)nc2c1
- EC50 [2]: 98 nM

SMILES: COc1ccc2c(O[C@@H]3C[C@H]4C(=O)N[C@]5(C(=O)NS(=O)(=O)C6CC6)C[C@H]5/C=C\CCCCCNC(=O)N4C3)cc(-c3nc(C(C)C)cs3)nc2c1C
- Ki ([1]; read-out: Ki): 0.05 nM
- EC50 [2]: 1.7 nM
- metabolized at 0.25 h, 5 µM [4]: 23%

SMILES: COc1ccc2c(O[C@@H]3C[C@H]4C(=O)N[C@]5(C(=O)NS(=O)(=O)C6(C)CC6)C[C@H]5/C=C\CCCCCNC(=O)N4C3)cc(-c3nc(C(C)C)cs3)nc2c1
- Ki ([1]; read-out: Ki): 0.1 nM
- CC50 ([16]; Huh-7 cells): > 50000 nM
- Activity ([16]; huh-7): Non-toxic
- EC50 [2]: 4.5 nM
- clearance [5]: 9.83 mL/min/kg
- Cmax [9]: 1710 nM
- bioavailability [12]: 54%
- Papp A→B [3]: 30 ×10⁻⁶ cm/s
- metabolized at 0.25 h, 5 µM [4]: 89%
- bioavailability [15]: 54%
- Selectivity Index [17]: >10000
- liver/plasma ratio at 6 h [14]: 105

SMILES: COc1ccc2c(O[C@@H]3C[C@H]4C(=O)N[C@]5(C(=O)NS(=O)(=O)C6CC6)C[C@H]5/C=C\CCCCCNC(=O)N4C3)cc(-c3nc(C(C)C)cs3)nc2c1
- Ki ([1]; read-out: Ki): 0.2 nM
- EC50 [2]: 5 nM
- clearance [5]: 9.17 mL/min/kg
- Vd [6]: 1.46 L/kg
- AUC [7]: 7.09 µM·h
- AUC [8]: 6.97 µM·h
- Cmax [9]: 950 nM
- Tmax [10]: 1.25 h
- half-life [11]: 5.4 h
- bioavailability [12]: 20%
- Papp A→B [3]: 10 ×10⁻⁶ cm/s
- metabolized at 0.25 h, 5 µM [4]: 93%
- bioavailability [15]: 20%
- liver/plasma ratio at 6 h [14]: 29

SMILES: COc1ccc2c(O[C@@H]3C[C@H]4C(=O)N[C@]5(C(=O)NS(=O)(=O)C6CC6)C[C@H]5/C=C\CCCCNC(=O)N4C3)cc(-c3ccccc3)nc2c1
- Ki ([1]; read-out: Ki): 1.5 nM
- EC50 [2]: 14 nM
